Measurements from ChEMBL document CHEMBL4376814, “Novel cyclin-dependent kinase 9 (CDK9) inhibitor with suppression of cancer stemness activity against non-small-cell lung cancer” (Eur J Med Chem, 2019).

Experiments:
[1] = biological target: Serine/threonine-protein kinase VRK2 (Homo sapiens) (UniProt Q86Y07); assay: Inhibition of recombinant human VRK2 (1 to 336 residues) at 1 uM using casein as substrate measured after 40 mins in presence of [gamma33P]ATP by scintillation counting method relative to control
Serine/threonine-protein kinase VRK2 (Homo sapiens), sequence (Q86Y07 whole entry, the tested form may be a part): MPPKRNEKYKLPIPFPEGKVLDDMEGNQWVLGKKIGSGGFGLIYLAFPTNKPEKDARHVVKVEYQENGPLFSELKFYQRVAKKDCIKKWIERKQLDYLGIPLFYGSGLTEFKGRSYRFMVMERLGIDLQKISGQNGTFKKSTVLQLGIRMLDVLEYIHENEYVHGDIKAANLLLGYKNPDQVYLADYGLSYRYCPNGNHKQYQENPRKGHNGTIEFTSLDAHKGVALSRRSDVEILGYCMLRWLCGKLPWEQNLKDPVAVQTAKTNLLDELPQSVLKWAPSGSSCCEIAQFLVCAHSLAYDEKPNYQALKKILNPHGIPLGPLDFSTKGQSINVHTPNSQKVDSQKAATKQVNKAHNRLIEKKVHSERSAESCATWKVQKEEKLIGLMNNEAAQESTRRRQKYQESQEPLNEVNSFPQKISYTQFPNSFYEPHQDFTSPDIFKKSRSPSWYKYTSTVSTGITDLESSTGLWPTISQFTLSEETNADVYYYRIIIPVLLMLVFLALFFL

[2] = biological target: PI3-kinase p110-alpha/p85-alpha (Homo sapiens) (UniProt P27986+P42336); assay: Inhibition of recombinant full-length human PI3K p110alpha/p85alpha at 1 uM using phosphatidylinositol-4, 5-bisphosphate as substrate measured after 40 mins by fluorescence assay relative to control; format: protein-complex assay
[3] = tested on: Tyrosine-protein kinase ABL1 (Homo sapiens), P00519 [Y253F]; assay: Inhibition of recombinant human Abl Y253F mutant (27 to end residues) at 1 uM using EAIYAAPFAKKK as substrate measured after 40 mins in presence of [gamma33P]ATP by scintillation counting method relative to control
[4] = biological target: Serine/threonine-protein kinase WNK3 (Homo sapiens) (UniProt Q9BYP7); assay: Inhibition of recombinant human WNK3 (1 to 434 residues) at 1 uM using MBP as substrate measured after 40 mins in presence of [gamma33P]ATP by scintillation counting method relative to control
Serine/threonine-protein kinase WNK3 (Homo sapiens), sequence (Q9BYP7 whole entry, the tested form may be a part): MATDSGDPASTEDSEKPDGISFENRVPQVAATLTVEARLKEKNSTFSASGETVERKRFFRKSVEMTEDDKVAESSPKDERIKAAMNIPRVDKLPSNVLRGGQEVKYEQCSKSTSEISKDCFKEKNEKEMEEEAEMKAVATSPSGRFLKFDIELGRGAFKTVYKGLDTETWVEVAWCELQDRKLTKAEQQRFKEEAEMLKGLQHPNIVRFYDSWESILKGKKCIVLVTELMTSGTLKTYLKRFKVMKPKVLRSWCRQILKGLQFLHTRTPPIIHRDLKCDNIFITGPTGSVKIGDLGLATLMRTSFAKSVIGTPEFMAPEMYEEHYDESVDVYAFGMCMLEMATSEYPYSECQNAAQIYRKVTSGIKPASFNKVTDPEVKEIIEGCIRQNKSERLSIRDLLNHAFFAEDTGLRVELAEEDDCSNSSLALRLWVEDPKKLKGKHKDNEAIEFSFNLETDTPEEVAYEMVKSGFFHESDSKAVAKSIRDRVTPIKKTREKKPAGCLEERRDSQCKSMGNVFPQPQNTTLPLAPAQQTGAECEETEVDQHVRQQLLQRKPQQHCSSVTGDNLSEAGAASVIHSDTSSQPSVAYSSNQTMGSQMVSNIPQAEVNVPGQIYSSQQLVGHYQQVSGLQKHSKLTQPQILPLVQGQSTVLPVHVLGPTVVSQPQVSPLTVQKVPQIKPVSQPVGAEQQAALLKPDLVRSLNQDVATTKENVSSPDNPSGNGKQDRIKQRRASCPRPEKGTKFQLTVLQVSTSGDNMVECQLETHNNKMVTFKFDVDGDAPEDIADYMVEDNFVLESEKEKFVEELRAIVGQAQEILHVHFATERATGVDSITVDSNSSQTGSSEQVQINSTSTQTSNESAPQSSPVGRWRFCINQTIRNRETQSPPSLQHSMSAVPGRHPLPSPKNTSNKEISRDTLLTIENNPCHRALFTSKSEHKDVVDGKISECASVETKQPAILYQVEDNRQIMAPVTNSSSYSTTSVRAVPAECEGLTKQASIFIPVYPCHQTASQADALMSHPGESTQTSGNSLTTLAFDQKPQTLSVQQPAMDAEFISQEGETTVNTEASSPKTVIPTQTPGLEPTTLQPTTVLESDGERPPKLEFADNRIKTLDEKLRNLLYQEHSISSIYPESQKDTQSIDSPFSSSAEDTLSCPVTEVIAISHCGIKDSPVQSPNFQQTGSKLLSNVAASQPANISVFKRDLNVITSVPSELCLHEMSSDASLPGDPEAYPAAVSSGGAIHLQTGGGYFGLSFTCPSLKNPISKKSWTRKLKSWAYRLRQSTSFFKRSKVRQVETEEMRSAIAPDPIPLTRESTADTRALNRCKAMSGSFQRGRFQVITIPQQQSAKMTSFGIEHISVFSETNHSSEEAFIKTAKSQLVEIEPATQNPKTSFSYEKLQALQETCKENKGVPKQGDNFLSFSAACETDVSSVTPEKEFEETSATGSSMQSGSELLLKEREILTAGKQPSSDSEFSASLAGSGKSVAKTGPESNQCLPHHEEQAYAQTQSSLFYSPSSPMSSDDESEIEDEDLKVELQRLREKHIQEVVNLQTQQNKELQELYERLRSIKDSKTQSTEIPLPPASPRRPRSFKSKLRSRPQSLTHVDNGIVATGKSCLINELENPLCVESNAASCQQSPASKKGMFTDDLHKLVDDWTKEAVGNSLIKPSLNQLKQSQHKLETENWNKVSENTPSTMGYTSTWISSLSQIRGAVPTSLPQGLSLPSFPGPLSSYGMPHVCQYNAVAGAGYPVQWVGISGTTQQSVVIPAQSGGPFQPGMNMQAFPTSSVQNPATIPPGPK
In short: (§1)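 Single-point inhibition at 1 µM was measured in the Eurofins KinaseProfiler panel. Values are the mean of two independent experiments.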

[5] = tested on: HCC827; assay: Antiproliferative activity against human HCC827 cells assessed as inhibition of cell viability after 72 hrs by CCK-8 assay; format: functional, cell-based; conditions: HCC827, 72 h
In short: (§2)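 Cells kept at 37 °C, 5% CO2 in DMEM or RPMI-1640 with 10% FBS and 1% penicillin/streptomycin, then seeded at 3000 cells/well (adherent) or 10,000 cells/well (suspension). Exposed to a range of concentrations for 72 h. CCK-8 added for 1-4 h before reading A450. […] Three independent experiments.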

[6] = tested on: Mast/stem cell growth factor receptor Kit (Homo sapiens), P10721 [V560G]; assay: Inhibition of recombinant human cKit (544 to end residues) V560G mutant at 1 uM using GGMEDIYFEFMGGKKK as substrate measured after 40 mins in presence of [gamma33P]ATP by scintillation counting method relative to control; in short: as §1
[7] = biological target: Receptor-type tyrosine-protein kinase FLT3 (Homo sapiens) (UniProt P36888); assay: Inhibition of recombinant human Flt3 (564 to end residues) at 1 uM using EAIYAAPFAKKK as substrate measured after 40 mins in presence of [gamma33P]ATP by scintillation counting method relative to control
[8] = organism: Homo sapiens; assay: Inhibition of recombinant human BrSK2 […] mutant (2 to end residues) at 1 uM using KKLNRTLSFAEPG as substrate measured after 40 mins in presence of [gamma33P]ATP by scintillation counting method relative to control
[9] = biological target: Bone morphogenetic protein receptor type-2 (Homo sapiens) (UniProt Q13873); assay: Inhibition of recombinant human BMPR2 (172 to 734 residues) at 1 uM using myelin basic protein as substrate measured after 120 mins in presence of [gamma33P]ATP by scintillation counting method relative to control
[10] = biological target: Testis-specific serine/threonine-protein kinase 3 (Homo sapiens) (UniProt Q96PN8); assay: Inhibition of recombinant full-length human TSSK3 at 1 uM using AMARAASAAALARRR as substrate measured after 40 mins in presence of [gamma33P]ATP by scintillation counting method relative to control
Testis-specific serine/threonine-protein kinase 3 (Homo sapiens), sequence (Q96PN8 whole entry): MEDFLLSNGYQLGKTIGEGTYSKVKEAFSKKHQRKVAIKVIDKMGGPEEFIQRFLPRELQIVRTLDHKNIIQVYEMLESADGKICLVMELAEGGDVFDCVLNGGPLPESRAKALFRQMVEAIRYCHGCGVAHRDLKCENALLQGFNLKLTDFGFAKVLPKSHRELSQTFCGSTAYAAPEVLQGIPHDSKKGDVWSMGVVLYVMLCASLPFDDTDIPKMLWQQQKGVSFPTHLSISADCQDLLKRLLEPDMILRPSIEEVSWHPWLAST

[11] = biological target: Inhibitor of nuclear factor kappa-B kinase subunit beta (Homo sapiens) (UniProt O14920); assay: Inhibition of recombinant full-length human IKKbeta at 1 uM using peptide substrate measured after 40 mins in presence of [gamma33P]ATP by scintillation counting method relative to control
[12] = biological target: Myotonin-protein kinase (Homo sapiens) (UniProt Q09013); assay: Inhibition of recombinant human DMPK (1 to 549 residues) at 1 uM using KKSRGDYMTMQIG as substrate measured after 40 mins in presence of [gamma33P]ATP by scintillation counting method relative to control
Myotonin-protein kinase (Homo sapiens), sequence (Q09013 whole entry, the tested form may be a part): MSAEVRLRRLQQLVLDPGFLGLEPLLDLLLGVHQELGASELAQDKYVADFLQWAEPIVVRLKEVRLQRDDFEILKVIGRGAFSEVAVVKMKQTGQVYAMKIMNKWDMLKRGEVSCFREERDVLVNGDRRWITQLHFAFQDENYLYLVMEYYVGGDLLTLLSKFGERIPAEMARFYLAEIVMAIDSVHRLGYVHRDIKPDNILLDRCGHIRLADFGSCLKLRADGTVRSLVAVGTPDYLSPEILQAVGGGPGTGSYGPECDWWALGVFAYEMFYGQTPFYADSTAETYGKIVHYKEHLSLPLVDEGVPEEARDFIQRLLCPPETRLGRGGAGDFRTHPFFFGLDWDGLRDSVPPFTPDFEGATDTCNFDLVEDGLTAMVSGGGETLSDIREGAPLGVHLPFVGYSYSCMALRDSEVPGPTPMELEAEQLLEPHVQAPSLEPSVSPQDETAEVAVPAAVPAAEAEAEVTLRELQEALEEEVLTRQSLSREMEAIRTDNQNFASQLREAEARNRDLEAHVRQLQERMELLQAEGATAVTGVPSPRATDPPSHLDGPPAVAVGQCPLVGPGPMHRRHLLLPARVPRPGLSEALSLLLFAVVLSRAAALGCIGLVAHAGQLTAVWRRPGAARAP

[13] = biological target: Serine/threonine-protein kinase D2 (Homo sapiens) (UniProt Q9BZL6); assay: Inhibition of recombinant full-length human PKD2 at 1 uM using KKLNRTLSVA as substrate measured after 40 mins in presence of [gamma33P]ATP by scintillation counting method relative to control
[14] = tested on: Serine/threonine-protein kinase Sgk2 (Homo sapiens), Q9HBY8 [S416D]; assay: Inhibition of recombinant human SGK2 S416D mutant (54 to end residues) at 1 uM using GRPRTSSFAEGKK as substrate measured after 40 mins in presence of [gamma33P]ATP by scintillation counting method relative to control
[15] = tested on: Proto-oncogene tyrosine-protein kinase receptor Ret (Homo sapiens), P07949 [V804L]; assay: Inhibition of human Ret V804L mutant (658 to end residues) at 1 uM using KKKVSRSGLYRSPSMPENLNRPR as substrate measured after 40 mins in presence of [gamma33P]ATP by scintillation counting method relative to control
Proto-oncogene tyrosine-protein kinase receptor Ret (Homo sapiens), P07949 [V804L], sequence (P07949 whole entry V804L): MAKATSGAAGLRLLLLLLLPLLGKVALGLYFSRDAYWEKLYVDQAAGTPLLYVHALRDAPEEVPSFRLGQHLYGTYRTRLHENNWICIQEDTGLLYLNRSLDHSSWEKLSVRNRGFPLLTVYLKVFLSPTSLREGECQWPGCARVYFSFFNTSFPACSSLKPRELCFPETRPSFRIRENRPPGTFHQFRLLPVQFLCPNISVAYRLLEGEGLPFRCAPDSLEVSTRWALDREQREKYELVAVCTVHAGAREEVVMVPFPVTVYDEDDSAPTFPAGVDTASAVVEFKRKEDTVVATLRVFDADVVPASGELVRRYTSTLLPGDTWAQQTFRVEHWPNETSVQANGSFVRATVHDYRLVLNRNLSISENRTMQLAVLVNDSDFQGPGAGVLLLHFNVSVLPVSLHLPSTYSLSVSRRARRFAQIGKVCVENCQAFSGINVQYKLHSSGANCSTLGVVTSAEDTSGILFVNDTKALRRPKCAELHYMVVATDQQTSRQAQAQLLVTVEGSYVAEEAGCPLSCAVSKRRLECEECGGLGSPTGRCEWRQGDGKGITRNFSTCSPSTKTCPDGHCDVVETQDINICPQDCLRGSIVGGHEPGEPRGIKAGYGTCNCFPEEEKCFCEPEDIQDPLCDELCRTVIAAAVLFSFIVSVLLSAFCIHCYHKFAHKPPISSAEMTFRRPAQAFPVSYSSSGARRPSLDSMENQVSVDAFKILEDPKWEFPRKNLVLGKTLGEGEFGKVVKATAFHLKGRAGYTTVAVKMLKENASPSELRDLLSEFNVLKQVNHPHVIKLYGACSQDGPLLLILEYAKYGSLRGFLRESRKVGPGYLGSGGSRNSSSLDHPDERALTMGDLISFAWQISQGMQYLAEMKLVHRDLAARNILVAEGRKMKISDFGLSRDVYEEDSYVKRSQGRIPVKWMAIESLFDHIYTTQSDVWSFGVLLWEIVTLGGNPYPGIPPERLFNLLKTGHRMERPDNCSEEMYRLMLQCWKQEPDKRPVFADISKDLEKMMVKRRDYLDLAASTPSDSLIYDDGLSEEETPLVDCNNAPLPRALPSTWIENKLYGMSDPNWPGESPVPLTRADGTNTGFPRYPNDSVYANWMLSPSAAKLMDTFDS
In short: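 Percent inhibition of kinase activity at a single compound concentration, measured by the outsourced Eurofins KinaseProfiler panel. Values are the mean of two independent experiments.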

[16] = tested on: CCRF-CEM; assay: Antiproliferative activity against human CCRF-CEM cells assessed as inhibition of cell viability after 72 hrs by CCK-8 assay; format: functional, cell-based; in short: as §2
[17] = biological target: PAS domain-containing serine/threonine-protein kinase (Homo sapiens) (UniProt Q96RG2); assay: Inhibition of recombinant human PASK (995 to end residues) at 1 uM using KKLNRTLSFAEPG as substrate measured after 40 mins in presence of [gamma33P]ATP by scintillation counting method relative to control
[18] = tested on: NCI-H1299; assay: Inhibition of tumorsphere formation in human H1299 cells after 2 weeks by microscopic analysis; format: functional, cell-based
[19] = biological target: Tyrosine-protein kinase Fgr (Homo sapiens) (UniProt P09769); assay: Inhibition of recombinant human FGR (2 to end residues) at 1 uM using poly(Glu, Tyr) 4:1 as substrate measured after 40 mins in presence of [gamma33P]ATP by scintillation counting method relative to control
[20] = biological target: Wee1-like protein kinase (Homo sapiens) (UniProt P30291); assay: Inhibition of recombinant human Wee1 (214 to end residues) at 1 uM using LSNLYHQGKFLQTFCGSPLYRRR as substrate measured after 40 mins in presence of [gamma33P]ATP by scintillation counting method relative to control
[21] = tested on: PC-9; assay: Antiproliferative activity against human PC9 cells assessed as inhibition of cell viability after 72 hrs by CCK-8 assay; format: functional, cell-based; conditions: PC-9, 72 h; in short: as §2
[22] = biological target: Inhibitor of nuclear factor kappa-B kinase subunit epsilon (Homo sapiens) (UniProt Q14164); assay: Inhibition of recombinant full-length human IKKepsilon at 1 uM using casein as substrate measured after 40 mins in presence of [gamma33P]ATP by scintillation counting method relative to control
Inhibitor of nuclear factor kappa-B kinase subunit epsilon (Homo sapiens), sequence (Q14164 whole entry): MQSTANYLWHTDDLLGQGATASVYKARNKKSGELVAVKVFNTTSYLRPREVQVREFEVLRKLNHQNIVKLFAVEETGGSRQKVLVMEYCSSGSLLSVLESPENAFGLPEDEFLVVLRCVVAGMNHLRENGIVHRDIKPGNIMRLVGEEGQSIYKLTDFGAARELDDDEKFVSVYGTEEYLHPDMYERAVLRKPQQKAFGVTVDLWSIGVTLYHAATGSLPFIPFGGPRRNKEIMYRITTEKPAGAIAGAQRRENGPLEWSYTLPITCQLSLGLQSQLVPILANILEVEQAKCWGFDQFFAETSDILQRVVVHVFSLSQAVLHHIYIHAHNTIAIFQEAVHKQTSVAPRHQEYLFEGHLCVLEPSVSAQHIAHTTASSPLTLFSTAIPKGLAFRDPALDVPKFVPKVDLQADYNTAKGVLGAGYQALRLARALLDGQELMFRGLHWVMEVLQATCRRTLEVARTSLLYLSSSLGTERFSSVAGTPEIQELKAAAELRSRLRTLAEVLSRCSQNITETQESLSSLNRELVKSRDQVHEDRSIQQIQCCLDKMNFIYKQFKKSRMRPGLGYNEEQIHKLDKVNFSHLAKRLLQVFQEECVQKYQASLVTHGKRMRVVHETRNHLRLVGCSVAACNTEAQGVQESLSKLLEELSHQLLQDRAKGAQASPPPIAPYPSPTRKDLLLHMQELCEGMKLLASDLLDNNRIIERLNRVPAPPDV

In the case of CN(C)C(=O)c1cc2cnc(Nc3ccc(NC(=O)CCCCCCCN=C=S)cc3)nc2n1C1CCCC1, the inhibition [1] is reported as 0%, the inhibition [2] is reported as 8% and the inhibition [3] is reported as 53%. It also gave an inhibition [4] of 12%, an IC50 [5] of 1070 nM and an inhibition [6] of 54%. For the same compound, the inhibition [7] was 66%, the inhibition [8] was 14% and the inhibition [9] was 73%. It also gave an inhibition [10] of 4%, an inhibition [11] of -1% and an inhibition [12] of 5%. The inhibition [13] was -6%, the inhibition [14] was 14% and the inhibition [15] was 46%. For the same compound, the IC50 [16] was over 10000 nM, the inhibition [17] was 6% and the inhibition [18] was “Dose-dependent effect”. For the same compound, the inhibition [19] was 66%, the inhibition [20] was 8% and the IC50 [21] was 947 nM. It also gave an inhibition [22] of -4%.
